Reference: ChEMBL document CHEMBL5260793, “Novel pyrazolo[3,4-d]pyrimidine with 4-(1H-benzimidazol-2-yl)-phenylamine as broad spectrum anticancer agents: Synthesis, cell based assay, topoisomerase inhibition, DNA intercalation and bovine serum albumin studies” (Eur J Med Chem, 2017)
Active and inactive are the calls of the source. The calls are words filed in the database; no cut-off is given here.

Assays:
[1] = test system: Panel colon (Carcinoma cell lines); experiment: Anticancer activity against human Panel colon (Carcinoma cell lines) assessed as cell growth inhibition incubated for 48 hrs by Sulphorhodamine B assay; format: functional
Summary of the method: (§1)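 NCI-60 five-dose screen. Cells in RPMI 1640 with 5% FBS and 2 mM L-glutamine were plated at 5,000–40,000 cells/well and held 24 h before dosing. Compounds came from DMSO stocks and were given at five concentrations (10-fold or ½-log dilutions) for 48 h at 37 °C. Adherent cells were TCA-fixed and stained with SRB; A515 was read. GI50 was set from growth = 50% and TGI from Ti = Tz, using Tz/C/Ti.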

[2] = target: T1, DNA topoisomerase 1 (Homo sapiens) (UniProt P11387); experiment: Inhibition of human DNA topoisomerase I mediated supercoiled pHOT1 plasmid DNA relaxation upto 100 uM incubated for 30 mins by ethidium bromide staining based agarose gel electrophoresis analysis
T1 sequence (whole entry): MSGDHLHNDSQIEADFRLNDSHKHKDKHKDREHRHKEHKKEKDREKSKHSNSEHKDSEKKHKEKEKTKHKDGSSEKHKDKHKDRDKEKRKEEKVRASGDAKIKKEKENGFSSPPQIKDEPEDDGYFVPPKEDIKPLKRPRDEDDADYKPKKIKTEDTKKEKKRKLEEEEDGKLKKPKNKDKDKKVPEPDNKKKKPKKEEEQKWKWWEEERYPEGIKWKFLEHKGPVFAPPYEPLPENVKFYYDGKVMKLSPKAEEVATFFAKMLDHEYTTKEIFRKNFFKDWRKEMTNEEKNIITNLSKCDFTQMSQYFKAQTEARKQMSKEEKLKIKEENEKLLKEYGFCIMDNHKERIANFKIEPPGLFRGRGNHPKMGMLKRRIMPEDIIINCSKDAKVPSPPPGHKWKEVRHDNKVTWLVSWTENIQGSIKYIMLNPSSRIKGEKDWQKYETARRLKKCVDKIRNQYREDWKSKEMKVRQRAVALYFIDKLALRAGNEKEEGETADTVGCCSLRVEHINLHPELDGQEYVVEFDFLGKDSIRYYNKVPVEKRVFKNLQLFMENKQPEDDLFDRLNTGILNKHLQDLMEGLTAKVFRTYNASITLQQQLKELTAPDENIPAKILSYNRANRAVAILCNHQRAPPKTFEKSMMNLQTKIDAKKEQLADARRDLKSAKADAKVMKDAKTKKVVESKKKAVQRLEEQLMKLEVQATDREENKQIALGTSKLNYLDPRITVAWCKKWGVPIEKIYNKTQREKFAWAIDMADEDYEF

[3] = test system: Panel leukemia (Carcinoma cell lines); experiment: Anticancer activity against human Panel leukemia (Carcinoma cell lines) assessed as lethality incubated for 48 hrs by Sulphorhodamine B assay; format: functional
[4] = test system: Panel breast (Carcinoma cell lines); experiment: Anticancer activity against human Panel breast (Carcinoma cell lines) assessed as total growth inhibition incubated for 48 hrs by Sulphorhodamine B assay; format: functional; summary of the method: as §1
[5] = test system: Panel prostate (Carcinoma cell lines); experiment: Anticancer activity against human Panel prostate (Carcinoma cell lines) assessed as lethality incubated for 48 hrs by Sulphorhodamine B assay; format: functional
[6] = test system: Panel ovarian (Carcinoma cell lines); experiment: Anticancer activity against human Panel ovarian (Carcinoma cell lines) assessed as lethality incubated for 48 hrs by Sulphorhodamine B assay; format: functional
[7] = test system: Calf thymus DNA; experiment: Displacement of Ethidium bromide from calf thymus DNA/EtBr complex assessed as decrease in fluorescent intensity by fluorescence based EtBr-displacement assay; format: nucleic-acid assay; conditions: Bos taurus
Summary of the method: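 ct-DNA (0–20 μM) was pre-mixed with ethidium bromide, diluted from a 1 mM stock. Compound was then added in 2 μM steps up to 50 μM, with mixing after each addition. Emission was recorded with excitation at 480 nm.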

[8] = target: Albumin (Bos taurus, UniProt P02769); experiment: Binding affinity to bovine serum albumin assessed as decrease in fluorescence intensity at pH 7.4 at 0 to 30 uM by fluorescence quenching method; conditions: cattle
Albumin, sequence (P02769 whole entry): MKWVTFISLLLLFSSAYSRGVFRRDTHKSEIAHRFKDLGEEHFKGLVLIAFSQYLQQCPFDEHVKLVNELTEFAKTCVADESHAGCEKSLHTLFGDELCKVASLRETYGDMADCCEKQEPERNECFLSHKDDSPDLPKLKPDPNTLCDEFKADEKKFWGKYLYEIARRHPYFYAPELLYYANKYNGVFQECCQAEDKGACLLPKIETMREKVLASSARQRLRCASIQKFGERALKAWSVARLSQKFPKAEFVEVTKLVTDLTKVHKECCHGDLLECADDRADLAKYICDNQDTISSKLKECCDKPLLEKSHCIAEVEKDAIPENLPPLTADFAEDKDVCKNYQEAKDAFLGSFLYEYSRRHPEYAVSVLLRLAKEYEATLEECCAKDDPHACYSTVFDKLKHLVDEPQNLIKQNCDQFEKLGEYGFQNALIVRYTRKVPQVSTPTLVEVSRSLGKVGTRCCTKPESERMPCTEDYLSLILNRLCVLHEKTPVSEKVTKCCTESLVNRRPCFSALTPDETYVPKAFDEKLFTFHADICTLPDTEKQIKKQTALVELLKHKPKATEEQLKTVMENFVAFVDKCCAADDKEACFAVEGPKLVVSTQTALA

[9] = test system: Panel breast (Carcinoma cell lines); experiment: Anticancer activity against human Panel breast (Carcinoma cell lines) assessed as cell growth inhibition incubated for 48 hrs by Sulphorhodamine B assay; format: functional; summary of the method: as §1
[10] = test system: Panel prostate (Carcinoma cell lines); experiment: Anticancer activity against human Panel prostate (Carcinoma cell lines) assessed as cell growth inhibition incubated for 48 hrs by Sulphorhodamine B assay; format: functional; summary of the method: as §1
[11] = test system: Panel renal (Carcinoma cell lines); experiment: Anticancer activity against human Panel renal (Carcinoma cell lines) assessed as cell growth inhibition incubated for 48 hrs by Sulphorhodamine B assay; format: functional; summary of the method: as §1
[12] = target: DNA topoisomerase 2-alpha (Homo sapiens) (UniProt P11388); experiment: Inhibition of human DNA topoisomerase II-alpha mediated supercoiled pHOT1 plasmid DNA relaxation at 100 uM incubated for 30 mins by ethidium bromide staining based agarose gel electrophoresis analysis
DNA topoisomerase 2-alpha (Homo sapiens), sequence (P11388 whole entry): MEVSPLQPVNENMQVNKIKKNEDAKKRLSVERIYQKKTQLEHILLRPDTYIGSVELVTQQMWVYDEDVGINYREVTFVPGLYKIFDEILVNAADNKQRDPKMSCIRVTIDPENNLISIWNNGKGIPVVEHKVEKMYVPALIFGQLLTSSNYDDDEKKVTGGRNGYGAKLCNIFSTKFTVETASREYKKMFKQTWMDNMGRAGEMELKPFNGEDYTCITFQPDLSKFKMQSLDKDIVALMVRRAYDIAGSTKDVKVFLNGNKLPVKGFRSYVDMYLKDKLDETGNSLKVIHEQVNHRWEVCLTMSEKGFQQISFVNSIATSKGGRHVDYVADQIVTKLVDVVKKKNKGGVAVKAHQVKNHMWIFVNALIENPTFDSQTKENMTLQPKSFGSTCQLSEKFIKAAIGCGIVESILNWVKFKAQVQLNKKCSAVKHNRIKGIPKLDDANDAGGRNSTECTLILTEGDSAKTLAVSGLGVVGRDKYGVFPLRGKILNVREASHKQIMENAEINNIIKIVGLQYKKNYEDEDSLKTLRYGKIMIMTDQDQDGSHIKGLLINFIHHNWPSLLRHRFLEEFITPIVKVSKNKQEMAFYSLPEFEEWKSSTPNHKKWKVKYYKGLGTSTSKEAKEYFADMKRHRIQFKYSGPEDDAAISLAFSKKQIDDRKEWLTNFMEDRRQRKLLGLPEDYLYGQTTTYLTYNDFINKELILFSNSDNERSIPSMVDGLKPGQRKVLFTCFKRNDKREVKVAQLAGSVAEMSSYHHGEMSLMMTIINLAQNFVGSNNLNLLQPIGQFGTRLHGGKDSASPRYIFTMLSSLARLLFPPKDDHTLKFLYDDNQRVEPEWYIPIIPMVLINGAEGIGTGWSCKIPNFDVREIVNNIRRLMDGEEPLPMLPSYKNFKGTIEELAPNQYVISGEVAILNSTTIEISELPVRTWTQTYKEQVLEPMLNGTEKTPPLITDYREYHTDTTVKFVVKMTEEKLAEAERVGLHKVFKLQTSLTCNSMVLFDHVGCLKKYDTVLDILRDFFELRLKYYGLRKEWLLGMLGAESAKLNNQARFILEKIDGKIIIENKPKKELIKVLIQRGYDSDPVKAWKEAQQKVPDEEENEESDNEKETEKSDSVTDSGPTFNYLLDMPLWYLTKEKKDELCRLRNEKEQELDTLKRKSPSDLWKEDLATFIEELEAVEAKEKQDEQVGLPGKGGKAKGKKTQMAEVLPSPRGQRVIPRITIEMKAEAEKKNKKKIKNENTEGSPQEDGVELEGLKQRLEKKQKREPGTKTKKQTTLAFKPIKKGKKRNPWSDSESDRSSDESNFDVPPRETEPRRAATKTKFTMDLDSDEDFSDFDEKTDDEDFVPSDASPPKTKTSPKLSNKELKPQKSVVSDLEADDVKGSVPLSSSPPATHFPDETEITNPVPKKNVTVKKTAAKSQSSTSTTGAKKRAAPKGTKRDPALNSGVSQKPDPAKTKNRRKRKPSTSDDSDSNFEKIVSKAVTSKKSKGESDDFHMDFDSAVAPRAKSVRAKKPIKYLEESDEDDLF
Summary of the method: (§2)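 Reaction buffer: 50 mM Tris-Cl pH 8.0, 120 mM KCl, 10 mM MgCl2, 0.5 mM ATP, 0.5 mM DTT. Each reaction held 500 ng supercoiled pHOT1 and 1 U human Topo IIα, with compound at 10–100 μM, for 30 min at 37 °C. Reactions were stopped with glycerol/EDTA/bromophenol blue, run on 1% agarose in TBE, and stained with ethidium bromide. Etoposide 25 μM was the positive control.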

[13] = target: DNA topoisomerase 2-alpha (Homo sapiens) (UniProt P11388); experiment: Inhibition of human DNA topoisomerase II-alpha mediated supercoiled pHOT1 plasmid DNA relaxation at 50 uM incubated for 30 mins by ethidium bromide staining based agarose gel electrophoresis analysis; summary of the method: as §2
[14] = test system: Panel melanoma (Carcinoma cell lines); experiment: Anticancer activity against human Panel melanoma (Carcinoma cell lines) assessed as total growth inhibition incubated for 48 hrs by Sulphorhodamine B assay; format: functional; summary of the method: as §1
[15] = test system: Calf thymus DNA; experiment: Binding affinity to calf thymus DNA assessed as maximum absorption wavelength shift at pH 7.4 at 10 uM by UV-vis absorption spectroscopy; format: nucleic-acid assay; conditions: Bos taurus
Summary of the method: (§3)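 Absorption titration at 300 K in a 1 cm cell, background subtracted. Compound was fixed (10 μM per legend; 20 μM in methods) with ct-DNA added up to 15–20 μM in 10 mM phosphate buffer, pH 7.4 (A260/A280 1.82). A buffer-addition control was run. K was taken from the 1/(Af−Aobs) vs 1/[DNA] fit.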

[16] = test system: Panel ovarian (Carcinoma cell lines); experiment: Anticancer activity against human Panel ovarian (Carcinoma cell lines) assessed as total growth inhibition incubated for 48 hrs by Sulphorhodamine B assay; format: functional
[17] = test system: Panel renal (Carcinoma cell lines); experiment: Anticancer activity against human Panel renal (Carcinoma cell lines) assessed as total growth inhibition incubated for 48 hrs by Sulphorhodamine B assay; format: functional
[18] = Anticancer activity against human Non-small cell lung cancer cell line assessed as total growth inhibition incubated for 48 hrs by Sulphorhodamine B assay; format: functional; summary of the method: as §1
[19] = Anticancer activity against human Non-small cell lung cancer cell line assessed as lethality incubated for 48 hrs by Sulphorhodamine B assay; format: functional
[20] = target: DNA topoisomerase 2-alpha (Homo sapiens) (UniProt P11388); experiment: Inhibition of human DNA topoisomerase II-alpha mediated supercoiled pHOT1 plasmid DNA relaxation at 75 uM incubated for 30 mins by ethidium bromide staining based agarose gel electrophoresis analysis; summary of the method: as §2
[21] = test system: Panel melanoma (Carcinoma cell lines); experiment: Anticancer activity against human Panel melanoma (Carcinoma cell lines) assessed as lethality incubated for 48 hrs by Sulphorhodamine B assay; format: functional
[22] = test system: Panel CNS (Carcinoma cell lines); experiment: Anticancer activity against human Panel CNS (Carcinoma cell lines) assessed as lethality incubated for 48 hrs by Sulphorhodamine B assay; format: functional
[23] = test system: Panel renal (Carcinoma cell lines); experiment: Anticancer activity against human Panel renal (Carcinoma cell lines) assessed as lethality incubated for 48 hrs by Sulphorhodamine B assay; format: functional
[24] = test system: Panel colon (Carcinoma cell lines); experiment: Anticancer activity against human Panel colon (Carcinoma cell lines) assessed as total growth inhibition incubated for 48 hrs by Sulphorhodamine B assay; format: functional; summary of the method: as §1
[25] = test system: Panel leukemia (Carcinoma cell lines); experiment: Anticancer activity against human Panel leukemia (Carcinoma cell lines) assessed as total growth inhibition incubated for 48 hrs by Sulphorhodamine B assay; format: functional
[26] = test system: Panel prostate (Carcinoma cell lines); experiment: Anticancer activity against human Panel prostate (Carcinoma cell lines) assessed as total growth inhibition incubated for 48 hrs by Sulphorhodamine B assay; format: functional; summary of the method: as §1
[27] = test system: Panel melanoma (Carcinoma cell lines); experiment: Anticancer activity against human Panel melanoma (Carcinoma cell lines) assessed as cell growth inhibition incubated for 48 hrs by Sulphorhodamine B assay; format: functional; summary of the method: as §1
[28] = test system: Panel ovarian (Carcinoma cell lines); experiment: Anticancer activity against human Panel ovarian (Carcinoma cell lines) assessed as cell growth inhibition incubated for 48 hrs by Sulphorhodamine B assay; format: functional; summary of the method: as §1
[29] = test system: Panel CNS (Carcinoma cell lines); experiment: Anticancer activity against human Panel CNS (Carcinoma cell lines) assessed as total growth inhibition incubated for 48 hrs by Sulphorhodamine B assay; format: functional; summary of the method: as §1
[30] = test system: Calf thymus DNA; experiment: Binding affinity to calf thymus DNA assessed as hypochromicity at pH 7.4 at 10 uM by UV-vis absorption spectroscopy; format: nucleic-acid assay; conditions: Bos taurus; summary of the method: as §3
[31] = test system: Panel breast (Carcinoma cell lines); experiment: Anticancer activity against human Panel breast (Carcinoma cell lines) assessed as lethality incubated for 48 hrs by Sulphorhodamine B assay; format: functional; conditions: read-out: LC50 (the source's name)
[32] = test system: Panel leukemia (Carcinoma cell lines); experiment: Anticancer activity against human Panel leukemia (Carcinoma cell lines) assessed as cell growth inhibition incubated for 48 hrs by Sulphorhodamine B assay; format: functional; summary of the method: as §1
[33] = test system: Panel colon (Carcinoma cell lines); experiment: Anticancer activity against human Panel colon (Carcinoma cell lines) assessed as lethality incubated for 48 hrs by Sulphorhodamine B assay; format: functional
[34] = test system: Panel CNS (Carcinoma cell lines); experiment: Anticancer activity against human Panel CNS (Carcinoma cell lines) assessed as cell growth inhibition incubated for 48 hrs by Sulphorhodamine B assay; format: functional; summary of the method: as §1
[35] = Anticancer activity against human Non-small cell lung cancer cell line assessed as cell growth inhibition incubated for 48 hrs by Sulphorhodamine B assay; format: functional; summary of the method: as §1

Compound	GI50 [1]	inhibition [2]	TGI [4]	Activity [8]	GI50 [9]	GI50 [10]	GI50 [11]	inhibition [12]	inhibition [13]	TGI [14]	Activity [15]	TGI [18]	inhibition [20]	TGI [24]	TGI [26]	GI50 [27]	GI50 [28]	TGI [29]	Activity [30]	GI50 [32]	other results
c1ccc(CNc2nc(Nc3ccc(-c4nc5ccccc5[nH]4)cc3)c3cn[nH]c3n2)cc1	2 µM	inactive	5.85 µM	Active	2.04 µM	2.56 µM	2.3 µM	Active	Active	4.29 µM	264 nm	8.99 µM	Active	5.12 µM	9.43 µM	1.85 µM	2.52 µM	16.7 µM	Active	2.67 µM	LC50 [3]: > 100 µM; LC50 [5]: 41.8 µM; LC50 (concentration killing 50% of cells) [6]: 41.8 µM; Activity [7]: Active; TGI [16]: 7.83 µM; TGI [17]: 6.16 µM; LC50 (lethal concentration, 50% cell kill) [19]: 55.3 µM; LC50 (lethal concentration 50) [21]: 19.3 µM; LC50 (concentration killing 50% of cells) [22]: 28.1 µM; LC50 (50% lethal concentration) [23]: 31.2 µM; TGI [25]: 6.43 µM; CC50 [31]: 46.3 µM; LC50 (lethal concentration, 50% cell kill) [33]: 34.7 µM; GI50 [34]: 2.96 µM; GI50 [35]: 2.54 µM
CC[C@H](CO)Nc1nc(NCc2ccccc2)c2ncn(C(C)C)c2n1 [SELICICLIB]	24.8 µM		73 µM		22.7 µM	17.9 µM	24.9 µM			57.6 µM		84.8 µM		84.9 µM	81.5 µM	14.8 µM	29.3 µM	82.2 µM		37.5 µM	GI50 [34]: 24.7 µM; GI50 [35]: 23.6 µM
c1ccc2[nH]c(-c3ccc(Nc4nc(N5CCOCC5)nc5[nH]ncc45)cc3)nc2c1		inactive		Active				Active	Active		260 nm		Active						Active		
NCCNc1nc(Nc2ccc(-c3nc4ccccc4[nH]3)cc2)c2cn[nH]c2n1		inactive		Active				Active	Active		259 nm		Active						Active		
c1ccc2[nH]c(-c3ccc(Nc4nc(N5CCCC5)nc5[nH]ncc45)cc3)nc2c1	2.32 µM	inactive	2.08 µM	Active	0.73 µM	1.37 µM	1.22 µM	Active	Active	1.53 µM	259 nm	3.17 µM	Active	5.88 µM	3.14 µM	0.67 µM	1.1 µM	2.01 µM	Active	2.38 µM	LC50 [3]: 31.8 µM; LC50 [5]: 20.6 µM; LC50 (concentration killing 50% of cells) [6]: 6.85 µM; Activity [7]: Active; TGI [16]: 2.73 µM; TGI [17]: 2.67 µM; LC50 (lethal concentration, 50% cell kill) [19]: 11.5 µM; LC50 (lethal concentration 50) [21]: 4.32 µM; LC50 (concentration killing 50% of cells) [22]: 4.17 µM; LC50 (50% lethal concentration) [23]: 7.04 µM; TGI [25]: 6.7 µM; CC50 [31]: 6.35 µM; LC50 (lethal concentration, 50% cell kill) [33]: 2.23 µM; GI50 [34]: 0.86 µM; GI50 [35]: 1.08 µM
